An excerpt weighted towards active compounds, which were near 4% of everything screened.
S1P3 antag – blocks the human S1P3 receptor. Q99500. CHO S1P3 NFAT-BLA reporter, FRET fluorescence, antagonist mode. inhibition, % at 4.98 µM. 170,000 compounds, 0.27% hits. AID 485;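 active = inhibition above the plate cutoff, the mean inhibition of test wells on that plate plus 3 SD, cut at about 28% in these data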;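 note: cells challenged with S1P at its EC80 of 0.8 µM; blue over green emission ratio from cleaved BLA substrate after 4 h stimulation; 0% = S1P-stimulated wells and 100% = unstimulated DMSO-only wells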
Target sequence (Q99500 whole entry, looked up): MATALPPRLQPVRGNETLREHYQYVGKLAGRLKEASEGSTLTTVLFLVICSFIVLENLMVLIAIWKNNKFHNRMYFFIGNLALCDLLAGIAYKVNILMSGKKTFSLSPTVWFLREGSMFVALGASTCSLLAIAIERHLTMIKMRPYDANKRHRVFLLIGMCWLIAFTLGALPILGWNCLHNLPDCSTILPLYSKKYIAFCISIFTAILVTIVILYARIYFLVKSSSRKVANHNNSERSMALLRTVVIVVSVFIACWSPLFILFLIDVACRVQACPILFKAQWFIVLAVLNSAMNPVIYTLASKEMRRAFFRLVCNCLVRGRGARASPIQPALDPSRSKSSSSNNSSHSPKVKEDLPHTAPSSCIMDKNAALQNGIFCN
CHOP inhibitor – CHOP inhibition in unfolded protein response; CHO-K1 CHOP-promoter luciferase, tunicamycin-induced, 15-18 h; inhibition, % at 10 µM; 220,000 compounds, 3.8% hits; AID 2732;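 active = compounds that reduced the stress-induced luciferase reporter signal by more than about 70% of percent inhibition, limit read from the data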;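 note: 0% = tunicamycin plus vehicle and 100% = wells without tunicamycin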
Hsp70 activator – switches on Hsp70 transcription. activation, % at 10 µM. 200,000 compounds, 0.04% hits. HeLa Hsp70 promoter luciferase reporter, luminescence; scaled: vehicle 0, proteasome-inhibitor control 100%;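 active = activation above the mean across all tested compounds plus 3 SD, cutoff set per campaign, cut at about 5.5% in these data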;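 note: 100% = MG132 at 30 µM as the positive control and 0% = DMSO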
MDM2 E3 inh – blocks human Mdm2 ubiquitin ligase activity; cell-based MDM2 ubiquitination luciferase reporter, 2 h; 0 = plate control, 100 = twice control, blank-subtracted; signal enhancement, % at 5 µM; 210,000 compounds, 0.11% hits;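 active = signal enhancement of 30% or more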;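 note: luminescence tracks abundance of the self-degrading MDM2-luciferase fusion protein; higher signal means inhibition of MDM2 E3 ligase activity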
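Test system: mammalian cells stably expressing self-ubiquitinating, self-degrading MDM2 E3–luciferase fusion; Amount: 2000 cells in each well; Medium: DMEM; Schedule: 4 h settle plus 2 h compound, 37 °C; Technique: SteadyLite luciferase luminescence after 15 min room-temperature reagent incubation; Benchmarks: plate control and blank wells.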
Numbers without * were called inactive; . = no result given.

SMILES	S1P3 antag	CHOP inhibitor	Hsp70 activator	MDM2 E3 inh
N#C/C(=C\c1cn(Cc2ccc(F)cc2)c2ccccc12)C(=O)NCc1ccco1	-2	77*	0	-9
CC(C)NC(=O)c1cc(-c2ccco2)nn1-c1ccc(Cl)cc1	.	.	0	-11
O=C(O)CCC(=O)NNC(=O)c1ccc(-c2ccccc2)cc1	5	4	0	-4
CCOC(=O)c1sc(Nc2ccc(C)cc2C)nc1C	.	93*	0	-18
Cc1ccc(Sc2ccc(NC(=O)CCl)cc2)c(C)c1	-3	84*	0	1
O=C(Cn1cnnn1)Nc1cccc([N+](=O)[O-])c1	4	-2	0	1
COc1ccc(-c2ccc(OC)c([C@H]3[C@H]4C=CC[C@@H](C)[C@@H]4C(=O)N3Cc3ccccc3)c2)cc1OC	.	31	.	0
CCOC(=O)c1cnn(-c2nc(-c3cccc(F)c3)cs2)c1C(F)(F)F	.	41	0	1
CCOC(=O)c1sc(Nc2ccccc2)nc1C	.	32	0	2
O=C(Nc1ccccn1)c1c(O)c2cccc3c2n(c1=O)CCC3	-22	43	0	-20
Cc1ccc(-c2nc3cc(N)ccc3o2)c(C)c1	-7	54	0	-48
c1ccc(-c2nnc3n2-c2ccccc2SC3)cc1	-1	-8	.	-19
CS(=O)(=O)N1CCN(c2ccc(C(=O)N3CCOCC3)cc2[N+](=O)[O-])CC1	2	8	-1	-4
Cc1nnc(SCC(=O)Nc2nc3c(s2)CC(C)CC3)s1 (stereo unspecified)	5	84*	0	-9
CC1CC(C)CN(CC(C)(C)NS(=O)(=O)c2ccc(Cl)cc2)C1 (stereo unspecified)	.	94*	0	-5
O=C(CCCCl)NC(=S)Nc1cc(C(F)(F)F)ccc1N1CCOCC1	0	81*	0	-9
CC(C)(C)C(=O)NC(=S)Nc1cc(C(F)(F)F)ccc1N1CCOCC1	.	47	0	-16
N#C/C(=C\c1cn[nH]c1-c1ccccc1)C(=O)NC1CCCCCC1	.	72*	0	-2
O=C1/C(=C/N(C(=O)c2ccco2)c2ccc(Br)cc2)Sc2ccccc21	-6	90*	0	-53
COc1ccc(C(=O)c2sc3nc(-c4ccccc4)ccc3c2N)cc1	3	78*	0	-9
O=C(CN1CCCC1)NN=C(c1ccccc1)c1ccccc1	-17	24	0	-10
C=CCc1cccc(CNc2nc3ccccc3n2CCC)c1O	77*	24	0	-10
CC1CCCC(n2c(=S)[nH]c3ccccc3c2=O)C1C (stereo unspecified)	.	94*	0	8
Cc1ccc(C(=O)N(C)c2nnc(-c3ccncc3)s2)cc1	-23	-3	0	-4
O=C(CNc1n[nH]c(=O)[nH]c1=O)N/N=C/C=C/c1ccccc1	4	-2	.	-14
SMILES	S1P3 antag	CHOP inhibitor	Hsp70 activator	MDM2 E3 inh
CCCCCc1cc(=O)oc2c(C(CCN3CCCC(C)C3)c3ccc4c(c3)OCO4)c(OC)cc(OC)c12 (stereo unspecified)	.	77*	.	-15
Cc1cc2ncn(C(=O)c3c(-c4ccccc4Cl)noc3C)c2cc1C	15	76*	0	-1
N#Cc1c(Nc2ccccc2)sc(C(=O)c2ccccc2)c1N	.	-7	0	-2
CCOC(=O)c1sc(NC(=O)CSc2nc(-c3ccco3)cc(C(F)(F)F)n2)c(C(=O)OC(C)C)c1C	.	.	0	.
Cc1ccc2c(c1)N(CCC(=O)NCc1cccs1)C(=O)C(C)O2 (stereo unspecified)	.	74*	-1	-4
CCCc1cc(=O)[nH]c(SCCCCN2C(=O)c3ccccc3C2=O)n1	-19	33	0	-8
CC(=O)/C(C#N)=C1\NC(=O)C(Cc2ccc(C)c(Cl)c2)S1 (stereo unspecified)	13	3	.	-2
CCCn1c(CN(Cc2ccccc2)Cc2ccccc2)nc2c1c(=O)n(C)c(=O)n2C	-22	92*	0	-2
C=CCn1c(C)cc(C(=O)CSc2nc3ccccc3o2)c1C	-7	74*	0	-40
N#CC(C(=O)NCc1ccccc1)c1nc2ccccc2nc1N1CCCC1 (stereo unspecified)	12	58	0	-11
CCCCOc1ccc(Br)cc1CSC(=N)N	11	76*	0	-45
COc1cccc(C(=O)Nc2nc(-c3ccc(S(=O)(=O)N4CCOCC4)cc3)cs2)c1	13	84*	0	-14
